# Bioassay records: PubChem BioAssay, Broad Institute
# The entries come from a sample that favours hits as a whole.
# IDH1 mut inh – IDH1 R132H (human) inhibition. O75874. IDH1 R132H reductase, diaphorase/resazurin fluorescence, 60 min. inhibition, % at 10 µM. 70,000 tested, 0.18% active. AID 624101; in the data active = inhibition above about 34%; inconclusive = no clear call, values can overlap the other calls; inactive = below about 11%
# Target sequence (O75874 whole entry R132H): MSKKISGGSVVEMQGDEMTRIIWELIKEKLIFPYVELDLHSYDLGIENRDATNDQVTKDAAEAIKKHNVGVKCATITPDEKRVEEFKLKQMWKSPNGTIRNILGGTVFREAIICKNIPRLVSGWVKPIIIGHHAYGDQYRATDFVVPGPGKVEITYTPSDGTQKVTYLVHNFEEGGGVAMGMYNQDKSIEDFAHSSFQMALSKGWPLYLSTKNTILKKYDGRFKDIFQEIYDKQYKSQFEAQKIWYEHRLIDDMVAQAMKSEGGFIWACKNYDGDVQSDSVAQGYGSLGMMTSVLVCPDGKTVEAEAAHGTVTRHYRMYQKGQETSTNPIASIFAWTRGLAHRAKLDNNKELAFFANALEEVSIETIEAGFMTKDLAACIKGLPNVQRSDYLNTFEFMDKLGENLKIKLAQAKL
# GASC1 inh – inhibitors of human demethylase GASC-1 KDM4C; Q9H3R0; GST-KDM4C 2-372, H3K9me3 peptide, LANCE TR-FRET; inhibition, % at 12.5 µM; 96,000 tested, 0.15% active; AID 720574;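 active = mean replicate inhibition above about 25%, with at least 55% of replicates also reaching it, limit read from the data, passing the limit was not always enough; inconclusive = only one of those two conditions met; inactive = neither condition met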
#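 Assay system: GST-GASC-1 enzyme fragment 2-372 | Amount: 10 nM enzyme | Medium: HEPES buffer, pH 7.5, plus ascorbate | Reagent: H3K9me3 peptide substrate, Fe(II), 2-oxoglutarate | Doses: Single-point compound screen | Incubation: 30 min demethylation and 1 h detection at room temperature | Measured by: LANCE TR-FRET, excitation 340 nm, emissions 618 and 671 nm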
# T cruzi growth-1 – blocks T. cruzi growth in NIH3T3 culture; inhibition, % at 8.34 µM; 77,000 tested, 5.9% active; T. cruzi beta-gal in NIH3T3, GalScreen luminescence, 90 h; AID 624255;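 active = mean inhibition above about 93%, with at least 55% of replicates each passing it, limit read from the data, passing the limit was not always enough; inconclusive = only one of those two conditions holds; inactive = neither condition holds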
# T cruzi growth-2 – Trypanosoma cruzi proliferation inhibition; shares compounds with T cruzi growth-1; AID 651739; 5,600 tested, 72% active; T. cruzi beta-gal in NIH3T3, GalScreen luminescence, 90 h; inhibition, % at 8.35 µM;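 active = mean replicate inhibition above about 95% and at least 55% of replicates individually reaching it, limit read from the data; inconclusive = only one of the two criteria is met; inactive = neither criterion is met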
# T cruzi growth-3 – blocks T. cruzi growth in NIH3T3 host cells | shares compounds with T cruzi growth-1 | inhibition, % at 2.09 µM | AID 651740 | 5,600 tested, 21% active | T. cruzi beta-gal in NIH3T3, GalScreen luminescence, 90 h;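 active = mean inhibition above about 95%, with at least 55% of replicates also reaching it, limit read from the data; inconclusive = meets just one of the two conditions; inactive = meets neither condition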
# 3T3 cytotox – NIH/3T3 (mouse) viability loss; shares compounds with T cruzi growth-1; NIH/3T3 viability, CellTiter-Glo ATP luminescence, 90 h; 5,600 tested, 14% active; AID 651742; cytotoxicity (signal decrease), % at 8.35 µM;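 active = mean signal decrease across replicates above about 35% based on untreated-well scatter, with enough replicates individually passing, limit read from the data; inconclusive = no rule stated though some were filed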
# 3T3 cytotox 2 – cytotoxicity in mouse NIH/3T3 fibroblasts. shares compounds with T cruzi growth-1. NIH/3T3 viability, CellTiter-Glo ATP luminescence, 90 h. inhibition, % at 24.9 µM. 5,600 tested, 56% active. AID 651744;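 active = mean loss of cell viability signal at or above a set limit, and enough replicates individually reaching it; inconclusive = meets only the mean limit or only the replicate share; inactive = meets neither condition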
# Numbers stand for hits; – = inactive; ? = inconclusive; · = no result shown.
SMILES,IDH1 mut inh,GASC1 inh,T cruzi growth-1,T cruzi growth-2,T cruzi growth-3,3T3 cytotox,3T3 cytotox 2
CCc1cnc(N2[C@@H](C#N)[C@@H](c3ccc(C#Cc4ccccc4F)cc3)[C@@H]2CO)s1,·,–,100,–,109,–,62
COc1ccc(NC(=O)N(C)C[C@H]2Oc3cc(-c4ccncc4)ccc3S(=O)(=O)N([C@H](C)CO)C[C@@H]2C)cc1,–,–,–,·,·,·,·
C[C@H]1CN([C@@H](C)CO)C(=O)c2cc(Br)cnc2O[C@@H]1CN(C)C(=O)Nc1ccc(C(F)(F)F)cc1,·,–,102,108,–,–,54
C[C@H]1CN([C@@H](C)CO)C(=O)c2cc(-c3cccnc3)cnc2O[C@@H]1CN(C)C(=O)NC1CCCC1,–,–,–,·,·,·,·
C[C@H](CO)N1C[C@H](C)[C@@H](CN(C)Cc2ccccc2)Oc2ccc(NC(=O)Nc3cccc4ccccc34)cc2CC1=O,–,–,–,·,·,·,·
C[C@@H]1CN([C@@H](C)CO)C(=O)Cc2cc(NC(=O)Nc3ccc(F)cc3)ccc2O[C@H]1CN(C)S(=O)(=O)c1cccs1,–,–,–,·,·,·,·
CN(C)C(=O)c1cccc(-c2ccc([C@H]3[C@@H](CO)N4CCCCN(C(=O)C5CCCC5)C[C@@H]34)cc2)c1,·,·,102,103,98,–,–
COc1ccc(S(=O)(=O)N(C)C[C@H]2Oc3c(NC(=O)Nc4cccc5ccccc45)cccc3C(=O)N([C@@H](C)CO)C[C@@H]2C)cc1,–,–,100,112,–,–,–
COc1ccc2c3c(n(C)c2c1)[C@@H](CO)N(CC1CCOCC1)CC31CCN(Cc2nccs2)CC1,·,–,·,·,·,·,·
C[C@@H]1CN([C@H](C)CO)S(=O)(=O)c2ccc(C3=CCCC3)cc2O[C@@H]1CN(C)CC1CC1,–,–,–,·,·,·,·
C[C@@H]1CCCCO[C@@H](CN(C)C(=O)Nc2ccc(C(F)(F)F)cc2)[C@@H](C)CN([C@H](C)CO)C(=O)c2cc(NS(=O)(=O)c3ccccc3)ccc2O1,·,–,–,·,·,·,·
COC(=O)COc1cccc(NC(=O)c2ccccc2Cl)c1,–,·,·,·,·,·,·
O=C(C[C@H]1C[C@@H]2c3cc(NC(=O)c4cccnc4)ccc3O[C@@H]2[C@H](CO)O1)NCc1cccnc1,–,–,98,–,–,–,–
C[C@@H](O)C#Cc1cnc2c(c1)C(=O)N([C@@H](C)CO)C[C@H](C)[C@@H](CN(C)C(=O)c1ccncc1)O2,·,–,–,·,·,·,·
COc1ccc(C#Cc2ccc3c(c2)[C@H]2[C@H](CCN2C(=O)CC2CC2)[C@H](CO)N3)cc1,·,–,?,98,–,–,–
C[C@@H]1CN([C@@H](C)CO)S(=O)(=O)c2ccc(Br)cc2O[C@H]1CN(C)Cc1ccccc1F,·,–,·,·,·,·,·
C[C@@H]1CN([C@@H](C)CO)S(=O)(=O)c2ccc(-c3ccccc3)cc2O[C@@H]1CN(C)CC1CC1,–,–,–,·,·,·,·
COc1ccccc1-c1ccc2c(c1)O[C@H](CN(C)C(=O)c1ccncc1)[C@H](C)CN([C@H](C)CO)S2(=O)=O,–,–,–,·,·,·,·
O=C(CSc1nnc(-c2ccco2)n1-c1ccccc1)c1ccc(F)cc1,–,·,·,·,·,·,·
Cc1cc(C(=O)Nc2cccc3c2O[C@H](CN(C)C)[C@@H](C)CN([C@@H](C)CO)C3=O)n(C)n1,·,–,101.4,–,–,–,–
Cc1cccc(S(=O)(=O)N2C[C@H](O)COC[C@H]3O[C@H](CC(=O)Nc4ccc(-c5ccccc5)cc4)CC[C@@H]32)c1,·,–,?,104,–,–,99
COc1ccccc1CNC(=O)C[C@@H]1C[C@@H]2c3cc(NC(=O)NC4CCCC4)ccc3O[C@@H]2[C@@H](CO)O1,–,–,111.3,–,–,–,–
CCN(C[C@H]1N[C@H](CO)[C@H]1c1ccc(C2=CCCC2)cc1)C(=O)c1cccnc1,·,–,–,·,·,·,·
